Source: ChEMBL document CHEMBL3217744, “Non-iminosugar glucocerebrosidase small molecule chaperones” (Medchemcomm, 2012)
Each block holds one compound with its values, some of them ahead of it. Calls of active or inactive are those of the source. No cut-off for these calls is given here.

Tests used:
[1] = tested on: T1, Lysosomal acid glucosylceramidase (Homo sapiens), P04062 [N409S]; assay: (§1) Inhibition of glucocerebrosidase N370S mutant in spleen homogenates of patient with Gaucher disease using resorufin-beta-D-glucopyranoside as substrate after 20 mins fluorescence assay; format: tissue-based
T1 sequence (whole entry): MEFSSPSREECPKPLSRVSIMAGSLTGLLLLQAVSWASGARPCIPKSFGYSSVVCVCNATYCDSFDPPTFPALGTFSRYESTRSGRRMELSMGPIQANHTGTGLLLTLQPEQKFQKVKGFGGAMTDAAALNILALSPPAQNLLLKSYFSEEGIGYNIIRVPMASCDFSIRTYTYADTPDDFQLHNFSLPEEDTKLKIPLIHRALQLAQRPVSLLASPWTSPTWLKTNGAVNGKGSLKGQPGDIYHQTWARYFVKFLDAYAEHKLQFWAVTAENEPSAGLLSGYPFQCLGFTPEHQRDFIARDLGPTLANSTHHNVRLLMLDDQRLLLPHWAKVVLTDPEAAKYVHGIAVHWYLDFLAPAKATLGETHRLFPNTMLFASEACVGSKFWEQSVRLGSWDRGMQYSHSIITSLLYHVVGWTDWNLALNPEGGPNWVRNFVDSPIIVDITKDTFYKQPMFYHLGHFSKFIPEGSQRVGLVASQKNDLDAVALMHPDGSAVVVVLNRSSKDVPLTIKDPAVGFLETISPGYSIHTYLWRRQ

[2] = biological target: T2, Lysosomal acid glucosylceramidase (Homo sapiens, UniProt P04062, N409S); assay: as §1; format: tissue-based
[3] = biological target: Somatostatin receptor type 4 (Homo sapiens, UniProt P31391); assay: Binding affinity to human SST4 receptor
[4] = tested on: T1, Lysosomal acid glucosylceramidase (Homo sapiens), P04062 [N409S]; assay: Induction of glucocerebrosidase N370S mutant translocation in fibroblasts of patient with Gaucher disease assessed as co-localization of LAMP-1 in lysosomes at 1 uM after 5 days by laser scanning confocal microscopic analysis
How it was run: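 Gaucher patient fibroblasts on chamber slides, treated 5 days with compound. Cells fixed in 3% paraformaldehyde and permeabilized with 0.1% Triton-X. Stained with anti-LAMP-1 (1:100) and anti-GCase R386 (1:500), then Alexa-488/555 secondaries and DAPI. Imaged by confocal laser scanning at identical laser settings; collapsed z-stacks.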

[5] = Plasma concentration in C57BL/6 mouse at 30 mg/kg, ip after 0.5 hrs; format: ADME, organism-based; design: dose 30 mg/kg, route intraperitoneal
How it was run: (§2)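 Male C57BL/6 mice (20-21 g), single IP dose of 30 mg/kg at 3 mg/mL, 10 mL/kg, in 5% DMAC/5% Solutol HS 15/90% 10 mM pH 7.4 phosphate buffer; n=3 per time point. Retro-orbital blood into K2EDTA under isoflurane, pre-dose to 24 h. Plasma protein-precipitated with acetonitrile containing testosterone internal standard; LC-MS/MS positive ESI MRM; calibration 1.00-10000 ng/mL.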

[6] = Plasma concentration in C57BL/6 mouse at 30 mg/kg, ip after 24 hrs; format: ADME, organism-based; design: dose 30 mg/kg, route intraperitoneal; how it was run: as §2
[7] = Plasma concentration in C57BL/6 mouse at 30 mg/kg, ip after 12 hrs; format: ADME, organism-based; design: dose 30 mg/kg, route intraperitoneal; how it was run: as §2
[8] = Plasma concentration in C57BL/6 mouse at 30 mg/kg, ip after 0.083 hrs; format: ADME, organism-based; design: dose 30 mg/kg, route intraperitoneal; how it was run: as §2
[9] = tested on: Mus musculus; assay: AUC (infinity) in C57BL/6 mouse at 30 mg/kg, ip after 24 hrs; format: ADME, organism-based, Plasma; design: time infinity, dose 30 mg/kg, route intraperitoneal; settings: in vivo; how it was run: as §2
[10] = tested on: Mus musculus; assay: Tmax in C57BL/6 mouse at 30 mg/kg, ip after 24 hrs; format: ADME, organism-based; design: dose 30 mg/kg, route intraperitoneal; settings: in vivo; how it was run: as §2
[11] = Plasma concentration in C57BL/6 mouse at 30 mg/kg, ip after 8 hrs; format: ADME, organism-based; design: dose 30 mg/kg, route intraperitoneal; how it was run: as §2
[12] = Plasma concentration in C57BL/6 mouse at 30 mg/kg, ip after 2 hrs; format: ADME, organism-based; design: dose 30 mg/kg, route intraperitoneal; how it was run: as §2
[13] = Plasma concentration in C57BL/6 mouse at 30 mg/kg, ip after 0.25 hrs; format: ADME, organism-based; design: dose 30 mg/kg, route intraperitoneal; how it was run: as §2
[14] = Plasma concentration in C57BL/6 mouse at 30 mg/kg, ip after 4 hrs; format: ADME, organism-based; design: dose 30 mg/kg, route intraperitoneal; how it was run: as §2
[15] = Plasma concentration in C57BL/6 mouse at 30 mg/kg, ip after 1 hr; format: ADME, organism-based; design: dose 30 mg/kg, route intraperitoneal; how it was run: as §2
[16] = biological target: T2, Lysosomal acid glucosylceramidase; assay: Inhibition of glucocerebrosidase N370S mutant in spleen homogenates of patient with Gaucher disease using resorufin-beta-D-glucopyranoside as substrate after 60 mins fluorescence assay; format: tissue-based
[17] = tested on: Mus musculus; assay: Cmax in C57BL/6 mouse at 30 mg/kg, ip after 24 hrs; format: ADME, organism-based; design: dose 30 mg/kg, route intraperitoneal; settings: in vivo; how it was run: as §2
[18] = tested on: Mus musculus; assay: AUClast in C57BL/6 mouse at 30 mg/kg, ip after 24 hrs; format: ADME, organism-based, Plasma; design: time < 24 hr, dose 30 mg/kg, route intraperitoneal; settings: in vivo; how it was run: as §2
[19] = tested on: Mus musculus; assay: Half life in C57BL/6 mouse at 30 mg/kg, ip after 24 hrs; format: ADME, organism-based; design: dose 30 mg/kg, route intraperitoneal; settings: in vivo; how it was run: as §2

Somatostatin receptor type 4, sequence (P31391 whole entry): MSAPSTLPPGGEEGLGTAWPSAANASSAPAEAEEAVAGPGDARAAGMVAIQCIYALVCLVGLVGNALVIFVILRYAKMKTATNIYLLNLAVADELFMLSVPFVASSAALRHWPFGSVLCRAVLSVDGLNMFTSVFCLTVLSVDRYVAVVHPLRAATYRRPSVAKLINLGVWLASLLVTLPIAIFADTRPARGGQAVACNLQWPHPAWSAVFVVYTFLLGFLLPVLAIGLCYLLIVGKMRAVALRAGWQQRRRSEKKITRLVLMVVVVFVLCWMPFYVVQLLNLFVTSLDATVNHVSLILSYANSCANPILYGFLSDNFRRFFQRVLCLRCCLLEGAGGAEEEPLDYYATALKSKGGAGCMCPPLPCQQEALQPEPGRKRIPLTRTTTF

Compound: S=C(NCCCc1cnc[nH]1)NCCCN(CCc1ccc(Cl)cc1)c1ccc(Br)cn1
- IC50 [2]: 2000 nM

Compound: S=C(NCCCc1cnc[nH]1)NCCCN(Cc1ccc(Cl)cc1)c1ccc(Br)cc1
- Ki [3]: 160 nM
- IC50 [2]: 1300 nM
- Activity [4]: Active

Compound: S=C(NCCCc1c[nH]cn1)NCCN(Cc1ccc(Cl)c(Cl)c1)c1ccc(Br)cn1
- IC50 [2]: 2100 nM

Compound: S=C(NCCCc1c[nH]cn1)NCCCN(Cc1ccccc1)c1ccc(Br)cn1
- IC50 [2]: 5800 nM

Compound: S=C(NCCCc1c[nH]cn1)NCCCN(Cc1ccc(Cl)c(Cl)c1)c1ccccn1
- IC50 [2]: 7300 nM

Compound: CN(CCCc1cnc[nH]1)C(=S)NCCCN(Cc1ccc(Cl)cc1)c1ccc(Br)cn1
- Ki [3]: 26 nM
- IC50 [2]: 18000 nM

Compound: S=C(NCCCc1c[nH]cn1)NCCCN(Cc1ccc(Cl)c(Cl)c1)c1ccc(Br)cn1
- concentration at 0.5 h [5]: 4.84 µM
- concentration at 24 h [6]: 0.02 µM
- concentration at 12 h [7]: 0.2 µM
- concentration at 0.083 h [8]: 3.03 µM
- AUC [9]: 20700 ng·h/mL
- Tmax [10]: 1 h
- IC50 [2]: 600 nM
- concentration at 8 h [11]: 1.35 µM
- Activity [4]: Active
- concentration at 2 h [12]: 6.17 µM
- concentration at 0.25 h [13]: 4.24 µM
- concentration at 4 h [14]: 4.29 µM
- concentration at 1 h [15]: 6.39 µM
- IC50 [16]: 580 nM
- Cmax [17]: 3553 ng/mL
- AUClast [18]: 20600 ng·h/mL
- t1/2 [19]: 2.57 h

Compound: S=C(NCCCN(Cc1ccc(Cl)c(Cl)c1)c1ccc(Br)cn1)NCCc1c[nH]cn1
- IC50 [2]: 18300 nM

Compound: CN(CCCN(Cc1ccc(Cl)cc1)c1ccc(Br)cn1)C(=S)NCCCc1cnc[nH]1
- Ki [3]: 19 nM
- IC50 [2]: 2800 nM

Compound: OC[C@H]1CNC[C@@H](O)[C@@H]1O
- Activity [4]: Active

Compound: CCCCN(CCCNC(=S)NCCCc1c[nH]cn1)c1ccc(Br)cn1
- IC50 [2]: 8200 nM

Compound: O=C(NCCCc1c[nH]cn1)NCCCN(Cc1ccc(Cl)c(Cl)c1)c1ccc(Br)cn1
- IC50 [2]: 600 nM

Other lines, results leading:

- inhibition [1]: inactive
Compound: CCCCNC(=S)NCCCN(Cc1ccc(Cl)c(Cl)c1)c1ccc(Br)cn1

- IC50 [2]: 45000 nM
Compound: NCCCNC(=S)NCCCN(Cc1ccc(Cl)cc1)c1ccc(Br)cn1

- inhibition [1]: inactive
Compound: CC(=O)NCCCNC(=S)NCCCN(Cc1ccc(Cl)cc1)c1ccc(Br)cn1

- IC50 [2]: 1200 nM
Compound: S=C(NCCCc1c[nH]cn1)NCCCN(Cc1ccc(Cl)cc1)c1ccc(Br)cn1

- IC50 [2]: 800 nM
Compound: S=C(NCCCCN(Cc1ccc(Cl)cc1)c1ccc(Br)cn1)NCCCc1cnc[nH]1

- Ki [3]: 690 nM
- IC50 [2]: 46000 nM
Compound: S=C(NCCCNc1ccc(Br)cn1)NCCCc1c[nH]cn1

- IC50 [2]: 2800 nM
Compound: S=C(NCCCc1cnc[nH]1)NCCCN(CCc1ccccc1)c1ccc(Br)cn1

- IC50 [2]: 1000 nM
Compound: O=C(NCCCc1cnc[nH]1)NCCCN(Cc1ccc(Cl)cc1)c1ccc(Br)cn1

- IC50 [2]: 4000 nM
Compound: S=C(NCCCc1cnc[nH]1)NCCCN(Cc1ccc(Cl)cc1)c1cc(-c2ccccc2)ccn1

- IC50 [2]: 1300 nM
Compound: S=C(NCCCc1cnc[nH]1)NCCCN(Cc1ccc(Cl)cc1)c1ccc(-c2ccccc2)cn1
